# Results of several laboratories.
SMILES,target or system,test,setting,measurement,result
COc1cc(C2=CCCc3c2ccc(OC)c3OC(C)c2ccc([N+](=O)[O-])s2)cc(OC)c1OC (centres unmarked),,"tubulin polymerisation, inhibitor",20 min,IC50,> 20 µM
Cc1n[nH]c2ccc3nc(-c4ccc(C(=O)NCCN(C)C)cc4F)c4c(c3c12)CCCC4,HCC827,cell growth or viability,72 h,GI50,611 nM
COc1cc(C2=CCCc3c2ccc(OC)c3OC(C)c2cnc([N+](=O)[O-])n2C)cc(OC)c1OC (centres unmarked),,"tubulin polymerisation, inhibitor",20 min,IC50,> 20 µM
Cc1n[nH]c2ccc3nc(-c4ccc(C(=O)NCCN(C)C)cc4F)c4c(c3c12)CCCCC4,HCC827,cell growth or viability,72 h,GI50,4860 nM
Cc1nc(Nc2ncc(C(=O)Nc3c(C)cccc3Cl)s2)cc(N2CC[C@H](O)C2)n1,Daudi,"cell growth or viability, ATP luminescence","10 µM, 72 h",inhibition,75%
CCCCn1cnc2ccc(-c3ccc(NC(=O)NC(C)(C)C)nc3)cc2c1=O,HCC827,"cell growth or viability, CCK-8",72 h,IC50,3.97 µM
O=C(Nc1cccc(Cl)c1)c1ccc(COC(Cn2ccnc2)c2ccc(Cl)cc2Cl)cc1 (centres unmarked),Nakaseomyces glabratus,"microbial growth, broth dilution",,MIC80,0.25 µg/mL
CN(C)CCNC(=O)c1ccc(-c2nc3ccc4[nH]ncc4c3c3c2CCCC3)c(F)c1,HCC827,cell growth or viability,72 h,GI50,1010 nM
Clc1ccc(COC(Cn2ccnc2)c2ccc(Cl)cc2Cl)c(Cl)c1 (centres unmarked),Nakaseomyces glabratus,"microbial growth, broth dilution",,MIC80,0.125 µg/mL
COc1cc(C2=CCCc3c2ccc(OC)c3OCc2ccc([N+](=O)[O-])s2)cc(OC)c1OC,,"tubulin polymerisation, inhibitor",20 min,IC50,> 20 µM
O=C(Nc1ccc(F)cc1)c1ccc(COC(Cn2ccnc2)c2ccc(Cl)cc2Cl)cc1 (centres unmarked),Nakaseomyces glabratus,"microbial growth, broth dilution",,MIC80,0.25 µg/mL
COc1cc(C2=CCCCc3c2ccc(OC)c3OC(C)c2ccc([N+](=O)[O-])s2)cc(OC)c1OC (centres unmarked),,"tubulin polymerisation, inhibitor",20 min,IC50,> 20 µM
OC(Cn1cncn1)(Cn1cncn1)c1ccc(F)cc1F,Nakaseomyces glabratus,"microbial growth, broth dilution",,MIC80,8 µg/mL
CCCCn1cnc2ccc(-c3ccc(NC(=O)NCc4ccccc4)nc3)cc2c1=O,HCC827,"cell growth or viability, CCK-8",72 h,IC50,0.32 µM
